Calls of active or inactive are those of the source. The rule behind the calls is not given here.
Assays:
[1] = (§1) Antiproliferative activity against human HCT8 cells assessed as inhibition of cell proliferation at 1 uM after 72 hrs by MTT assay; assay type: functional; settings: HCT-8, 72 h, read-out: GI
Outline: (§2)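 Cells grown in DMEM with 10% FBS and exposed to compound at 1 µM for 72 h. Proliferation measured by MTT at 570 nm and expressed as % inhibition versus untreated cells. Mean ± SD of three independent experiments.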

CCD-841CoN = experiment: Induction of nitric oxide release in human CCD-841-CoN cells at 100 uM incubated for 150 mins by Griess assay; assay type: functional, cell-based
Outline: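 Cells (1 × 10^6/well) treated in triplicate with compound at 100 µM for 150 min. Lysates mixed with Griess reagent for 10 min at 37 °C and read at 540 nm. Nitrite quantified from a sodium nitrite standard curve; 0.4% DMSO-treated cells served as background. Mean ± SD of three experiments.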

HCT-8 [2] = experiment: Antiproliferative activity against human HCT8 cells assessed as inhibition of cell proliferation at 0.25 uM after 24 hrs by MTT assay; assay type: functional, cell-based
HCT-8 [3] = experiment: Antiproliferative activity against 5-FU resistant human HCT8 cells assessed as inhibition of cell proliferation at 0.25 uM after 24 hrs by MTT assay; assay type: functional, cell-based
HCT-8 [4] = experiment: Antiproliferative activity against human HCT8 cells assessed as inhibition of cell proliferation at 0.125 to 0.5 uM incubated for 72 hrs after 24 hrs of pre-treatment with 0.75 uM and 1 .5 uM pepT1 substrate Gly-Sar by MTT assay; assay type: functional, cell-based
Outline: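 Cells pretreated with or without Gly-Sar (0.75 or 1.5 µM) for 24 h, then given a range of compound concentrations for 72 h. Proliferation inhibition measured by MTT.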

HCT-8 [5] = experiment: Induction of apoptosis in 5-FU resistant human HCT8 cells incubated for 24 hrs by FITC-Annexin-V and propidium iodide staining based flow cytometry; assay type: functional, cell-based
[6] = target: Signal transducer and activator of transcription 3 (Homo sapiens) (UniProt P40763); experiment: Inhibition of STAT3 protein phosphorylation in human HCT8 cells at 0.25 to 1 uM incubated for 24 hrs by Western blotting method; assay type: cell-based; settings: HCT-8
Signal transducer and activator of transcription 3 (Homo sapiens), sequence (P40763 whole entry): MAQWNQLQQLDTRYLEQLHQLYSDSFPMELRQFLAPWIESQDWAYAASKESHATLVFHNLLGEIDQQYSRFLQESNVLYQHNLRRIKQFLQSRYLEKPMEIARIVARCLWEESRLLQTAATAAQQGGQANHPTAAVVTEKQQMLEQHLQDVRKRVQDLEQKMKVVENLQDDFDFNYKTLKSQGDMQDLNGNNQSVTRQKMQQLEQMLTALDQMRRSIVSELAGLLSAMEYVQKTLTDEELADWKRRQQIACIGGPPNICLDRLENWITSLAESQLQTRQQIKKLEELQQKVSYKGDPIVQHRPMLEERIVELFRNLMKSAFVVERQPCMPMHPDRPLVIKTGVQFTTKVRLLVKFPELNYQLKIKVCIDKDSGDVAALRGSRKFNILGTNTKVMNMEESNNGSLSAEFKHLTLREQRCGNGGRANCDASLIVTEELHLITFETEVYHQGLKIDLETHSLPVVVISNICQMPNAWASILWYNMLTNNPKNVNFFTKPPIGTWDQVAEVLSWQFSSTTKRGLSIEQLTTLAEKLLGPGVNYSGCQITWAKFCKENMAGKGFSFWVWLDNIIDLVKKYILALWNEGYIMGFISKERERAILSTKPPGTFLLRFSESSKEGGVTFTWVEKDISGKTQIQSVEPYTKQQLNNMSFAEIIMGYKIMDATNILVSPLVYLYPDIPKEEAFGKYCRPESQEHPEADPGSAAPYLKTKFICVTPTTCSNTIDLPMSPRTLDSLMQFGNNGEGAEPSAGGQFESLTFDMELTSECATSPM
Outline: (§3)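 Cells (1 x 10^6) grown 24 h in 6 cm dishes, then exposed in duplicate for 24 h to 0.25, 0.5 or 1 µM compound, with or without PTIO. Lysates (20 µg/lane) were run on 7.5% SDS-PAGE, blotted to PVDF and blocked in 5% milk. HRP secondaries with ECL detection; bands quantified by densitometry against β-actin or GAPDH. Three separate experiments, mean ± SD.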

HCT-8 [7] = experiment: Inhibition of ERK protein phosphorylation in human HCT8 cells at 0.25 to 1 uM incubated for 24 hrs by Western blotting method; assay type: cell-based; outline: as §3
HCT-8 [8] = experiment: Inhibition of BCRP protein expression in FU-resistant human HCT8 cells at 1 uM in presence of NO scavenger carboxy-PTIO incubated for 24 hrs by Western blotting method; assay type: functional, cell-based; outline: as §3
[9] = Toxicity in female ICR mouse assessed as mouse mortality at 2.38 x 10^3 umol/kg administered as single dose via oral gavage measured up to 14 days post treatment; assay type: organism-based; settings: in vivo
Outline: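 Female or male adult ICR mice, 10 per sex group, were randomised and given a single oral gavage dose of 2,000 mg/kg in cremophor-EL/DMSO/PBS (1:1:8). Total mortality was recorded over days 1–14, and body weight on days 0, 7 and 14 as mean ± SD.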

Mus musculus [10] = experiment: Toxicity in nude BALB/c mouse xenografted with FU-resistant human HCT8 cells assessed as body weight level at 17.8 umol/kg administered as via oral gavage daily for 21 days (reference value: 22.3 +/- 1.9 g); assay type: organism-based, HCT-8; settings: in vivo, 504 h
Outline: (§4)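 Male BALB/c nude mice, 6-8 weeks old, inoculated s.c. in right flank with HCT-8/5-FU cells (2 × 10^6/mouse). Once tumors reached 180-200 mm3 (9-11 days post-implantation), mice were randomized and dosed by gavage daily for 21 consecutive days in cremophor-EL/DMSO/PBS (1:1:8) (vehicle alone 0.2 mL). Body weights recorded on day 1 and day 21. Organ size, color and weights were inspected for liver, kidney, lung and heart. n = 8 per group; mean ± SD.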

[11] = Antitumor activity against FU-resistant human HCT8 cells xenografted in nude BALB/c mouse assessed as reduction in tumor weight at 35.7 umol/kg administered as via oral gavage daily for 21 days; assay type: functional; settings: HCT-8, po, 504 h
Outline: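 Male BALB/c nude mice, 6–8 weeks old, inoculated s.c. in the right flank with HCT-8/5-FU cells (2 × 10^6). Once tumors reached 180–200 mm3 (days 9–11), mice were randomized (n = 8) to daily oral gavage for 21 days in cremophor-EL/DMSO/PBS (1:1:8). Tumor volume = W2(L/2), caliper-measured every other day, blinded; tumors weighed at end.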

Mus musculus [12] = experiment: Toxicity in nude BALB/c mouse xenografted with FU-resistant human HCT8 cells assessed as abnormal color changes in liver at 17.8 to 35.7 umol/kg administered as via oral gavage daily for 21 days; assay type: organism-based, HCT-8; settings: in vivo, 504 h
Outline: (§5)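 Male BALB/c nude mice aged 6-8 weeks, implanted s.c. in the right flank with HCT-8/5-FU cells (2 × 10^6). Once tumors reached 180-200 mm3 (days 9-11), randomized to daily gavage for 21 days in cremophor-EL/DMSO/PBS (1:1:8), 0.2 mL. At the end, liver, kidney, lung and heart checked for size, colour and weight. n = 8 per group.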

Mus musculus [13] = experiment: Toxicity in nude BALB/c mouse xenografted with FU-resistant human HCT8 cells assessed as abnormal color changes in kidney at 17.8 to 35.7 umol/kg administered as via oral gavage daily for 21 days; assay type: organism-based, HCT-8; settings: in vivo, 504 h; outline: as §5
HCT-8 [14] = experiment: as §1; assay type: functional; outline: as §2
[15] = target: Signal transducer and activator of transcription 3 (Homo sapiens) (UniProt P40763); experiment: Inhibition of STAT3 protein phosphorylation in human HCT8 cells at 1 uM incubated for 24 hrs by Western blotting method; assay type: cell-based; settings: HCT-8; outline: as §3
[16] = target: Multidrug resistance-associated protein 1 (Homo sapiens, UniProt P33527); experiment: Induction of nitrosylation of MRP1 protein in FU-resistant human HCT8 cells at 1 uM incubated for 24 hrs by Western blotting method; assay type: cell-based; settings: hct-8, 24 h
Multidrug resistance-associated protein 1, sequence (P33527 whole entry): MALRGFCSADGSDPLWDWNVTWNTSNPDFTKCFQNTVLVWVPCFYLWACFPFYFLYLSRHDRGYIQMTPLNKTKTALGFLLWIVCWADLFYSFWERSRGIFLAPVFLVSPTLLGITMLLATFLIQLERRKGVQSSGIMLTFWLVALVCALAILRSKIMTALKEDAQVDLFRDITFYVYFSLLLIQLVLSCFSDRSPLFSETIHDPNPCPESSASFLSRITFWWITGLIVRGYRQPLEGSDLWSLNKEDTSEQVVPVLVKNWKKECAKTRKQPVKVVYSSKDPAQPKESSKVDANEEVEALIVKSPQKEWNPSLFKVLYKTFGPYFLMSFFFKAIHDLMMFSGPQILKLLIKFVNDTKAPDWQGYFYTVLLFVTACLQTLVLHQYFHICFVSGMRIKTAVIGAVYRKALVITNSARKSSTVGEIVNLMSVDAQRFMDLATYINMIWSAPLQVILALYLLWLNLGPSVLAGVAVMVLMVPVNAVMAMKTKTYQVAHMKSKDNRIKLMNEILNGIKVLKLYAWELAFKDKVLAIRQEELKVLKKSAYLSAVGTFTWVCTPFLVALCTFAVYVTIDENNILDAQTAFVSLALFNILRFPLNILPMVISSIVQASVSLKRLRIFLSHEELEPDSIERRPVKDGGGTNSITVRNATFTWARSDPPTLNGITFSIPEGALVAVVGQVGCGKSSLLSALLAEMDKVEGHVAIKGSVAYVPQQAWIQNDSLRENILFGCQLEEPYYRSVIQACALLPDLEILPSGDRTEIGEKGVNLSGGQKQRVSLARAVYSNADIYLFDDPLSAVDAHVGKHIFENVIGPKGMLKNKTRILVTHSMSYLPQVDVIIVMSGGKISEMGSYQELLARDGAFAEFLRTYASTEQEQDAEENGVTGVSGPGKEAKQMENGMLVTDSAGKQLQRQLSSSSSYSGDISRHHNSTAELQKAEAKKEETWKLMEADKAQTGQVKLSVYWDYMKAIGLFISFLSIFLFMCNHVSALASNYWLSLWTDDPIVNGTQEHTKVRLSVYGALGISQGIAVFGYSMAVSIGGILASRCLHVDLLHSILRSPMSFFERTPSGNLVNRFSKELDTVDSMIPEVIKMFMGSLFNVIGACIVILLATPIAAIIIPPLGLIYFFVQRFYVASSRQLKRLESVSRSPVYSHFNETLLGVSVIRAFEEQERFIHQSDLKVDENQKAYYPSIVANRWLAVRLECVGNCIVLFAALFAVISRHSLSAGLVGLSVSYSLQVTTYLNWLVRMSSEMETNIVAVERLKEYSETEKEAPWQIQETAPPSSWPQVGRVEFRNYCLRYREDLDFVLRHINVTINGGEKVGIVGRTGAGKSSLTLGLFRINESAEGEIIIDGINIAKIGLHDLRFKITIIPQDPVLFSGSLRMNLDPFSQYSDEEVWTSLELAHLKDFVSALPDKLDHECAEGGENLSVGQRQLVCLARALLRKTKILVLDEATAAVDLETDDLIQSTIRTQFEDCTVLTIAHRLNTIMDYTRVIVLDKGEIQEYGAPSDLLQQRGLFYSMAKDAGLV
Outline: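 HCT-8/5-FU cells (1 × 10^6) treated in duplicate for 24 h with 0.25, 0.5 or 1 µM test compound or 1 µM reference, with or without PTIO. Lysates immunoprecipitated overnight at 4 °C with anti-nitrotyrosine antibody on protein G beads. Eluates blotted with specific anti-Pgp, anti-MRP1 or anti-BCRP antibodies and quantified by densitometry. Mean ± SD of three experiments.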

Mus musculus [17] = experiment: Toxicity in nude BALB/c mouse xenografted with FU-resistant human HCT8 cells assessed as body weight level at 59.4 umol/kg administered as via oral gavage daily for 21 days (reference value: 20.8 +/- 2.2 g); assay type: organism-based, HCT-8; settings: in vivo, 504 h; outline: as §4
Mus musculus [18] = experiment: Toxicity in nude BALB/c mouse xenografted with FU-resistant human HCT8 cells assessed as abnormal color changes in liver at 59.4 umol/kg administered as via oral gavage daily for 21 days; assay type: organism-based, HCT-8; settings: in vivo, 504 h; outline: as §5
Mus musculus [19] = experiment: Toxicity in nude BALB/c mouse xenografted with FU-resistant human HCT8 cells assessed as abnormal color changes in kidney at 59.4 umol/kg administered as via oral gavage daily for 21 days; assay type: organism-based, HCT-8; settings: in vivo, 504 h; outline: as §5
Mus musculus [20] = experiment: Toxicity in nude BALB/c mouse xenografted with FU-resistant human HCT8 cells assessed as abnormal color changes in lung at 59.4 umol/kg administered as via oral gavage daily for 21 days; assay type: organism-based, HCT-8; settings: in vivo, 504 h; outline: as §5

For `CC1(C)CC[C@]2(C(=O)NCC(=O)OCC#CCOc3no[n+]([O-])c3S(=O)(=O)c3ccccc3)CC[C@]3(C)[C@H](C(=O)C=C4[C@@]5(C)C=C(C#N)C(=O)C(C)(C)[C@@H]5CC[C@]43C)[C@@H]2C1`, the inhibition of growth at 1 µM [1] was over 90%, the Activity (CCD-841CoN) was “inactive” and the Activity (HCT-8 [2]) was “Active”. The Activity (HCT-8 [3]) was “Active”, the inhibition (HCT-8 [4]) was “inactive” and the Activity (HCT-8 [5]) was “Dose-dependent effect”. For the same compound, the inhibition [6] was “Dose-dependent effect”, the inhibition (HCT-8 [7]) was “Dose-dependent effect” and the inhibition (HCT-8 [8]) was “inactive”. It also gave a mortality at 336 h [9] of 0%, an Activity (Mus musculus [10]) of 17.5 g and an inhibition in vivo at 35.7 µmol/kg [11] of 60.8%. The Activity (Mus musculus [12]) was “Non-toxic” and the Activity (Mus musculus [13]) was “Non-toxic”.
With `COC(=O)[C@]12CCC(C)(C)C[C@H]1[C@H]1C(=O)C=C3[C@@]4(C)C=C(C#N)C(=O)C(C)(C)[C@@H]4CC[C@@]3(C)[C@]1(C)CC2` [BARDOXOLONE METHYL] the “growth inhibition (GI)” value (HCT-8 [14]) was “Active”, the inhibition [15] was “Active” and the Activity [16] was “Not Active”. The Activity (Mus musculus [17]) was 16.7 g, the Activity (Mus musculus [18]) was “Non-toxic” and the Activity (Mus musculus [19]) was “Non-toxic”. The Activity (Mus musculus [20]) was “Non-toxic”.

Reference: ChEMBL document CHEMBL3414437, “Synthesis of CDDO-amino acid-nitric oxide donor trihybrids as potential antitumor agents against both drug-sensitive and drug-resistant colon cancer” (J Med Chem, 2015)
